Experiments:
[1] = Permeability of the compound at 10 uM after 30 mins by PAMPA; assay type: ADME; details: read-out: permeability
[2] = Half life in CD-1 mouse liver microsomes by UPLC-MS analysis; assay type: ADME
[3] = Half life in rat liver microsomes by UPLC-MS analysis; assay type: ADME
[4] = Half life in human liver microsomes by UPLC-MS analysis; assay type: ADME
[5] = Half life in dog liver microsomes by UPLC-MS analysis; assay type: ADME, Canis lupus familiaris
[6] = Intrinsic clearance in CD-1 mouse liver microsomes after 0.5 to 4 hrs by UPLC-MS analysis; assay type: ADME; details: read-out: CLH
[7] = Intrinsic clearance in rat liver microsomes after 0.5 to 4 hrs by UPLC-MS analysis; assay type: ADME; details: read-out: CLH
[8] = Intrinsic clearance in human liver microsomes after 0.5 to 4 hrs by UPLC-MS analysis; assay type: ADME; details: read-out: CLH
[9] = Intrinsic clearance in dog liver microsomes after 0.5 to 4 hrs by UPLC-MS analysis; assay type: ADME, Canis lupus familiaris; details: read-out: CLH
[10] = test system: Plasma; experiment: Stability in mouse plasma assessed as compound stability time by UPLC-MS analysis; assay type: ADME, cell-free
[11] = test system: Plasma; experiment: Stability in rat plasma assessed as compound stability time by UPLC-MS analysis; assay type: ADME, cell-free
[12] = test system: Plasma; experiment: Stability in human plasma assessed as compound stability time by UPLC-MS analysis; assay type: ADME, cell-free
[13] = Stability of the compound in phosphate buffered saline assessed as compound stability time at pH 7.4 by UPLC-MS analysis; assay type: physicochemical; details: buffer
[14] = Stability of the compound in phosphate buffered saline assessed as compound stability time at pH 5 by UPLC-MS analysis; assay type: physicochemical; details: buffer
[15] = Stability of the compound in phosphate buffered saline assessed as compound stability time at pH 3 by UPLC-MS analysis; assay type: physicochemical; details: buffer
[16] = Half life of the compound in aqueous buffer; assay type: physicochemical
[17] = Cmax in C57BL/6 mouse at 20 mg/kg, iv by UPLC-MS analysis; assay type: ADME, organism-based; parameters: dose 20 mg/kg, route intravenous; details: in vivo
In short: (§1)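 Female C57BL/6 mice, 22-27 g; single tail-vein injection at 10 or 20 mg/kg (vehicle groups at 0) in EtOH/PPG/PBS pH 7.4 5/45/50 with HβCD 10 mM and 5% DMSO, 4 ml/kg. Blood taken at 5, 15, 30 min, 1, 4, 24 h, one mouse per time point, and at 48 h. EDTA plasma mixed with acetonitrile containing warfarin internal standard; UPLC/MS quantitation by peak-area ratio.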

[18] = Tmax in C57BL/6 mouse at 20 mg/kg, iv by UPLC-MS analysis; assay type: ADME, organism-based; details: in vivo
In short: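 Female C57BL/6 mice (22-27 g) received a single tail-vein injection at 4 ml/kg in 5/45/50 EtOH/PPG/PBS (pH 7.4) with 10 mM HβCD and 5% DMSO. Groups were 0, 10 and 20 mg/kg. Blood was drawn retro-orbitally at 5, 15, 30 min, 1, 4, 24 and 48 h into EDTA. Plasma was precipitated with acetonitrile containing 2 uM warfarin as internal standard and quantified by UPLC/MS from the analyte/internal-standard peak-area ratio.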

[19] = species on record: Mus musculus; experiment: Drug metabolism in C57BL/6 mouse assessed as 4-(5-amino-3-(pyridin-2-yl)-1H-1,2,4-triazol-1-yl)-7-methoxyquinazolin-6-ol formation by qualitative tandem mass spectrometric analysis; assay type: ADME, organism-based; details: in vivo
[20] = species on record: Mus musculus; experiment: Drug metabolism in C57BL/6 mouse assessed as 4-(5-amino-3-(pyridin-2-yl)-1H-1,2,4-triazol-1-yl)quinazoline-6,7,8-triol formation by qualitative tandem mass spectrometric analysis; assay type: ADME, organism-based; details: in vivo
[21] = species on record: Mus musculus; experiment: Drug metabolism in C57BL/6 mouse assessed as (2S,3S,4S,5R,6S)-6-(4-(5-amino-3-(pyridin-2-yl)-1H-1,2,4-triazol-1-yl)-7-methoxyquinazolin-6-yloxy)-3,4,5-trihydroxytetrahydro-2H-pyran-2-carboxylic acid formation by qualitative tandem mass spectrometric analysis; assay type: ADME, organism-based; details: in vivo
[22] = Clearance in C57BL/6 mouse at 10 mg/kg, iv; assay type: ADME, organism-based; details: in vivo; in short: as §1
[23] = Half life in C57BL/6 mouse at 10 mg/kg, iv; assay type: ADME, organism-based; details: in vivo; in short: as §1
[24] = Half life in C57BL/6 mouse at 20 mg/kg, iv by UPLC-MS analysis; assay type: ADME, organism-based; details: in vivo; in short: as §1
[25] = species on record: Mus musculus; experiment: Drug level in C57BL/6 mouse treated with 1-(6,7-Dimethoxyquinazolin-4-yl)-3-(pyridin-2-yl)-1H-1,2,4-triazol-5-amine by qualitative tandem mass spectrometric analysis; assay type: ADME, organism-based; details: in vivo

| Compound | Papp at 0.5 h, 10 µM [1] [×10⁻⁶ cm/s] | half-life [2] [min] | half-life [3] [min] | half-life [4] [min] | half-life [5] [min] | CLint scaled [6] [mL/min/kg] | CLint scaled [7] [mL/min/kg] | CLint scaled [8] [mL/min/kg] | CLint scaled [9] [mL/min/kg] | Stability [10] [h] | Stability [11] [h] | Stability [12] [h] | Stability [13] [h] | Stability [14] [h] | Stability [15] [h] | Cmax [17] [µM] | Drug metabolism [25] | further results |
| --- | --- | --- | --- | --- | --- | --- | --- | --- | --- | --- | --- | --- | --- | --- | --- | --- | --- | --- |
| COc1cc2ncnc(-n3nc(-c4ccccn4)nc3N)c2cc1OC | 95.9 | 54 | 48 | 204 | 36 | 61.7 | 57.8 | 6.1 | 52.5 | > 48 | 19 | > 48 | > 48 | > 48 | > 48 | 4 |  | half-life [16]: > 2880 min; Tmax [18]: 5 min; Drug metabolism [19]: metabolite_detected; Drug metabolism [20]: metabolite_detected; Drug metabolism [21]: metabolite_detected; clearance [22]: 2.67 mL/min; half-life [23]: 60 min |
| COc1cc2ncnc(-n3nc(-c4ccccn4)nc3N)c2cc1O |  |  |  |  |  |  |  |  |  |  |  |  |  |  |  |  | metabolite_detected |  |
| COCCOc1cc2ncnc(-n3nc(-c4ccccn4)nc3N)c2cc1OCCOC | 16.6 | 144 | > 240 | 96 | > 240 | 22.9 | < 11.7 | 12.9 | < 8.3 | > 48 |  | > 48 | > 48 | > 48 | > 48 | 5.8 |  |  |
| COc1cc2ncnc(-n3nc(-c4ccccn4)nc3N)c2cc1OCCCNC(=O)OC(C)C | 432 | 12 | 60 | 66 | > 240 | 329 | 45.1 | 18.8 | < 7.9 | > 24 | > 24 | > 24 | > 24 | > 24 | > 24 |  |  |  |
| COc1cc2ncnc(-n3nc(-c4ccccn4)nc3N)c2cc1O[C@@H]1O[C@H](C(=O)O)[C@@H](O)[C@H](O)[C@H]1O |  |  |  |  |  |  |  |  |  |  |  |  |  |  |  |  | metabolite_detected |  |

The next lines start with results.

| Papp at 0.5 h, 10 µM [1] [×10⁻⁶ cm/s] | half-life [2] [min] | half-life [3] [min] | half-life [4] [min] | half-life [5] [min] | CLint scaled [6] [mL/min/kg] | CLint scaled [7] [mL/min/kg] | CLint scaled [8] [mL/min/kg] | CLint scaled [9] [mL/min/kg] | Stability [10] [h] | Stability [11] [h] | Stability [12] [h] | Stability [13] [h] | Stability [14] [h] | Stability [15] [h] | Cmax [17] [µM] | Drug metabolism [25] | Compound | further results |
| --- | --- | --- | --- | --- | --- | --- | --- | --- | --- | --- | --- | --- | --- | --- | --- | --- | --- | --- |
| 196 | 120 | > 240 | > 240 | > 240 | 27.1 | < 11.7 | < 5.2 | < 8.3 | > 48 | > 24 | > 48 | > 24 | > 24 | > 24 | 9.5 |  | COCCOc1cc2c(-n3nc(-c4ccccn4)nc3N)ncnc2cc1OC | half-life [24]: 1140 min |
|  |  |  |  |  |  |  |  |  |  |  |  |  |  |  |  | metabolite_detected | Nc1nc(-c2ccccn2)nn1-c1ncnc2c(O)c(O)c(O)cc12 |  |

— ChEMBL document CHEMBL3763144, “Optimization of a Novel Series of Ataxia-Telangiectasia Mutated Kinase Inhibitors as Potential Radiosensitizing Agents” (J Med Chem, 2016)
